Data from ChEMBL document CHEMBL2440021, “Discovery of β2 Adrenergic Receptor Ligands Using Biosensor Fragment Screening of Tagged Wild-Type Receptor” (ACS Med Chem Lett, 2013).
pKd: −log10 of the molar value. Calls of active or inactive are those of the source. The rule behind the calls is not given here.

Columns and labels:
[1] = target: T1, Beta-2 adrenergic receptor (Homo sapiens, UniProt P07550); test: Binding affinity to N-terminal FLAG-tagged C-terminal His-10-tagged human beta2 adrenoceptor expressed in insect Sf9 cells by surface plasmon resonance analysis in presence of maltose neopentyl glycol; conditions: for pKd: read-out: Kd
Outline: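 Same NTA chip capture of His-10-tagged purified receptor as the primary SPR screen, but the binding run was done in MNG detergent. KD by SPR.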
Target sequence in this assay (P07550 whole entry): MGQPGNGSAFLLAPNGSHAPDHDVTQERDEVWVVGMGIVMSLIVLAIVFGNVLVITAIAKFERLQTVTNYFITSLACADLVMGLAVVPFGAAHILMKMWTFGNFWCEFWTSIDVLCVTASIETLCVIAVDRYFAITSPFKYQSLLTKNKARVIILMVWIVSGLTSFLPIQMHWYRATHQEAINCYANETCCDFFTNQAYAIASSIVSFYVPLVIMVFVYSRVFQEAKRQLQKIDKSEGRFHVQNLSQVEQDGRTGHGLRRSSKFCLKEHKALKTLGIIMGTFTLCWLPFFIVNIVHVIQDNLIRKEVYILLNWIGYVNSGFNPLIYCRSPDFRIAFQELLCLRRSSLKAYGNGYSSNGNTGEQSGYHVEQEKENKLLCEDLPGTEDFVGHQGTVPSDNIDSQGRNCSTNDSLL

[2] = target: T1, Beta-2 adrenergic receptor; test: Antagonist activity at human beta2 adrenoceptor containing C-terminus of V2 vasopressin receptor expressed in HEK293 cells assessed as inhibition of isoproterenol-induced beta arrestin recruitment at 100 uM after 15 to 18 hrs by luciferase reporter gene assay; format: functional, cell-based
Target sequence in this assay (P07550 whole entry, looked up): as the sequence (P07550 whole entry) above

[3] = target: Vasopressin V2 receptor (Homo sapiens) (UniProt P30518); test: Antagonist activity at AVPR2 (unknown origin) assessed as inhibition of [Arg8]-Vasopressin induced cAMP production at 10 to 100 uM; format: functional
Sequence of Vasopressin V2 receptor (Homo sapiens) (P30518 whole entry): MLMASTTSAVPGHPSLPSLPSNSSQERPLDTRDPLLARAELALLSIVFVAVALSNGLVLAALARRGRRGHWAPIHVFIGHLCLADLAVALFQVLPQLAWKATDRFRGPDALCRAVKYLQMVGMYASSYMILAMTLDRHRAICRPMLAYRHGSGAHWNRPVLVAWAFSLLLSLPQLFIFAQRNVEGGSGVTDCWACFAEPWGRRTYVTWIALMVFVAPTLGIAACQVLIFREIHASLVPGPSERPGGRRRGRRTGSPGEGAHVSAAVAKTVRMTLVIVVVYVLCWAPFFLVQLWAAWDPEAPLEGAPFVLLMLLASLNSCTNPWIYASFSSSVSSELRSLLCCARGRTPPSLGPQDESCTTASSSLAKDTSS

[4] = target: T1, Beta-2 adrenergic receptor; test: Displacement of [125I]-Cyanopindolol from human beta2 adrenoceptor expressed in HEK293 cells after 90 mins by gamma counting analysis; format: cell-based
Target sequence in this assay (P07550 whole entry, looked up): as the sequence (P07550 whole entry) above

[5] = target: T1, Beta-2 adrenergic receptor; test: Agonist activity at human beta2 adrenoceptor expressed in HEK293 cells assessed as stimulation of cAMP production after 5 mins by luciferase reporter gene assay; format: functional, cell-based
Target sequence in this assay (P07550 whole entry, looked up): as the sequence (P07550 whole entry) above

[6] = target: T1, Beta-2 adrenergic receptor; test: Agonist activity at human beta2 adrenoceptor containing C-terminus of V2 vasopressin receptor expressed in HEK293 cells assessed as stimulation of beta arrestin recruitment after 15 to 18 hrs by luciferase reporter gene assay; format: functional, cell-based
Target sequence in this assay (P07550 whole entry, looked up): as the sequence (P07550 whole entry) above

[7] = target: T1, Beta-2 adrenergic receptor; test: Binding affinity to N-terminal FLAG-tagged C-terminal His-10-tagged human beta2 adrenoceptor expressed in insect Sf9 cells by surface plasmon resonance analysis
Target sequence in this assay (P07550 whole entry): as above

[8] = target: Vasopressin V2 receptor (Homo sapiens) (UniProt P30518); test: Agonist activity at AVPR2 (unknown origin) assessed as stimulation of cAMP production; format: functional
[9] = target: Vasopressin V2 receptor (Homo sapiens) (UniProt P30518); test: Agonist activity at AVPR2 (unknown origin) assessed as stimulation of beta arrestin recruitment; format: functional
[10] = target: T1, Beta-2 adrenergic receptor; test: Binding affinity to N-terminal FLAG-tagged C-terminal His-10-tagged human beta2 adrenoceptor expressed in insect Sf9 cells by surface plasmon resonance analysis in presence of dodecyl maltoside
Target sequence in this assay (P07550 whole entry, looked up): as the sequence (P07550 whole entry) above

[11] = target: Vasopressin V2 receptor (Homo sapiens) (UniProt P30518); test: Antagonist activity at AVPR2 (unknown origin) assessed as inhibition of [Arg8]-Vasopressin induced beta arrestin recruitment at 10 uM; format: functional
[12] = target: Beta-1 adrenergic receptor (Homo sapiens) (UniProt P08588); test: Displacement of [125I]-Cyanopindolol from human beta1 adrenoceptor expressed in HEK293 cells after 90 mins by gamma counting analysis; format: cell-based
Sequence of Beta-1 adrenergic receptor (Homo sapiens) (P08588 whole entry, looked up): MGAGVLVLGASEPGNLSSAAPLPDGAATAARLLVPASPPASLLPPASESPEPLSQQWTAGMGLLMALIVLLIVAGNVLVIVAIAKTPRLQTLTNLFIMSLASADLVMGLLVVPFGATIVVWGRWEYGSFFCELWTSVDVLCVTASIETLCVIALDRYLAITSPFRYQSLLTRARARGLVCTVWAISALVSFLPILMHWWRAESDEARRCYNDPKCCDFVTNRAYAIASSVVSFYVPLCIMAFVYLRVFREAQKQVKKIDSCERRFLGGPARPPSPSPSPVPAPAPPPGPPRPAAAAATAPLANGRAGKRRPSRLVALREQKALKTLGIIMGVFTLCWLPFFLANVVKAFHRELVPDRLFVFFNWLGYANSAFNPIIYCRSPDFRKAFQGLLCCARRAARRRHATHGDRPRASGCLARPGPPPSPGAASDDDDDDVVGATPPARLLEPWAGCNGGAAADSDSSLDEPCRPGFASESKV

[13] = target: T1, Beta-2 adrenergic receptor; test: Antagonist activity at human beta2 adrenoceptor expressed in HEK293 cells assessed as inhibition of isoproterenol-induced cAMP production at 100 uM after 5 mins by luciferase reporter gene assay; format: functional, cell-based
Target sequence in this assay (P07550 whole entry, looked up): as the sequence (P07550 whole entry) above

[14] = target: T1, Beta-2 adrenergic receptor; test: Antagonist activity at human beta2 adrenoceptor containing C-terminus of V2 vasopressin receptor expressed in HEK293 cells assessed as inhibition of isoproterenol-induced beta arrestin recruitment at 10 uM after 15 to 18 hrs by luciferase reporter gene assay; format: functional, cell-based
[15] = target: T1, Beta-2 adrenergic receptor; conditions: Sf9
[16] = target: T1, Beta-2 adrenergic receptor; test: Antagonist activity at human beta2 adrenoceptor expressed in HEK293 cells assessed as inhibition of isoproterenol-induced cAMP production at 10 uM after 5 mins by luciferase reporter gene assay; format: functional, cell-based

Structure (SMILES) | pKd [1] | inhibition [3] | pKd [7] | Activity [8] | Activity [9] | inhibition [11] | further results
FC(F)(F)c1ccc2c(N3CCNCC3)ccnc2c1 | 5.10 |  |  |  |  |  | 
Cc1ccc2nc(C(F)(F)F)cc(N3CCOCC3)c2c1 |  |  |  |  |  |  | Kd ([1]; sf9): Not Active
c1ccc2c(N3CCNCC3)ccnc2c1 | 6.46 |  |  |  |  |  | 
Clc1cncc(Cl)c1N1CCNCC1 |  | inactive | 5.46 | inactive | inactive | inactive | inhibition [2]: Active; Kic [4]: 15 µM; Activity [5]: inactive; Activity [6]: inactive; Activity [10]: Active; Kic [12]: 12.9 µM; inhibition [13]: Active
FC(F)(F)c1cc(N2CCNCC2)c2ccccc2n1 | 7.07 |  |  |  |  |  | 
Clc1ccc2c(N3CCNCC3)ccnc2c1 | 7.12 | inactive | 7.08 | inactive | inactive | inactive | inhibition [14]: Active; Kic [4]: 0.191 µM; Activity [5]: inactive; Activity [6]: inactive; Ka [15]: 6.62 ×10⁵ /M/s; inhibition [16]: Active; Activity [10]: Active; Kic [12]: 0.152 µM
Cc1ccc2nc(C(F)(F)F)cc(N3CCC(F)(F)CC3)c2c1 | 4.17 |  |  |  |  |  | 
Cc1ccc2nc(C(F)(F)F)cc(N3CCN(C)CC3)c2c1 | 5.74 |  |  |  |  |  | 
Cc1cc(N2CCNCC2)c2ccccc2n1 | 7.14 | inactive | 7.03 | inactive | inactive | inactive | 
c1cc(N2CCNCC2)ccn1 | 3.85 |  |  |  |  |  | 
c1ccc2c(C3CCNCC3)c[nH]c2c1 |  | inactive | 4.65 | inactive | inactive | inactive | inhibition [2]: Active; Kic [4]: 14.1 µM; Activity [5]: inactive; Activity [6]: inactive; Activity [10]: Active; Kic [12]: 9.9 µM; inhibition [13]: Active
